Laboratory results as given in ChEMBL document CHEMBL4251600, “Bioactive products from singlet oxygen photooxygenation of cannabinoids” (Eur J Med Chem, 2018).
In brackets after ≈: the same amount, converted by molar mass. Activity calls are given as the source filed them. No cut-off for these calls is given here.

Columns and labels:
Nakaseomyces glabratus = assay: Antifungal activity against Candida glabrata by modified CLSI based method; format: functional, organism-based
Pichia kudriavzevii = assay: Antifungal activity against Candida krusei by modified CLSI based method; format: functional, organism-based
Leishmania donovani = assay: Antileishmanial activity against Leishmania donovani promastigotes incubated for 48 hrs by alamar blue assay; format: functional, organism-based
Cryptococcus neoformans = assay: Antifungal activity against Cryptococcus neoformans by alamar blue assay; format: functional, organism-based
Staphylococcus aureus [1] = assay: Antimicrobial activity against methicillin-resistant Staphylococcus aureus by modified CLSI based method; format: functional, organism-based
Staphylococcus aureus [2] = assay: Antimicrobial activity against Staphylococcus aureus by modified CLSI based method; format: functional, organism-based
Plasmodium falciparum [3] = assay: Antiplasmodial activity against chloroquine-resistant Plasmodium falciparum W2 infected in red blood cells incubated for 72 hrs by parasite LDH release based colorimetric assay; format: functional, organism-based; details: W2, 72 h
Cannabinoid receptor 1 [4] = biological target: T1, Cannabinoid receptor 1 (Homo sapiens, UniProt P21554); assay: Displacement of [3H]CP-55,940 from recombinant human full length CB1 receptor expressed in HEK293 cell membranes after 90 mins by topcount method
T1 sequence (P21554 whole entry): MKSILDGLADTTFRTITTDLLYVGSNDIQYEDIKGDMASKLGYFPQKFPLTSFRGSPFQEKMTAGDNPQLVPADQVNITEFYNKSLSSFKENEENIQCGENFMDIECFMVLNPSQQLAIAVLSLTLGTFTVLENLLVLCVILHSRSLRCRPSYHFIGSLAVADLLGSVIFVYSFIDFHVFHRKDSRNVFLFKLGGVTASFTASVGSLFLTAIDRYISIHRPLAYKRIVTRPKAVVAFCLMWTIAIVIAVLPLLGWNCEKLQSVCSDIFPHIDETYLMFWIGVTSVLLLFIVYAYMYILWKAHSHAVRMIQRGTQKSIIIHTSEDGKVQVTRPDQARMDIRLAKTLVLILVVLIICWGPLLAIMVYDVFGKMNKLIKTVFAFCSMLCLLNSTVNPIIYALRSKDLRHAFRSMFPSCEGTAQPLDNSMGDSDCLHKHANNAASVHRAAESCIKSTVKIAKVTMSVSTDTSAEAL

Cannabinoid receptor 2 [5] = biological target: T2, Cannabinoid receptor 2 (Homo sapiens, UniProt P34972); assay: Displacement of [3H]CP-55,940 from recombinant human full length CB2 receptor expressed in HEK293 cell membranes after 90 mins by topcount method
T2 sequence (P34972 whole entry): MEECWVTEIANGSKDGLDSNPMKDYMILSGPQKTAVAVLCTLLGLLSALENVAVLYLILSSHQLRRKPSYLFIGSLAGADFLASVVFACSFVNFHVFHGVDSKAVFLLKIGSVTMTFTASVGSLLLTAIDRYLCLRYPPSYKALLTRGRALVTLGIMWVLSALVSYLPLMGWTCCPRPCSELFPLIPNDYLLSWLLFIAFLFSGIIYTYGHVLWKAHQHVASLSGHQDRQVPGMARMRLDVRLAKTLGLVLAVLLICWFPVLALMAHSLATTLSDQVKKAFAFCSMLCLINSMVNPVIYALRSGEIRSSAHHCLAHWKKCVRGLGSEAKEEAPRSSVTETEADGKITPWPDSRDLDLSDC

Plasmodium falciparum [6] = assay: Antiplasmodial activity against chloroquine-sensitive Plasmodium falciparum D6 infected in red blood cells incubated for 72 hrs by parasite LDH release based colorimetric assay; format: functional, organism-based; details: D6, 72 h
Cannabinoid receptor 1 [7] = biological target: T1, Cannabinoid receptor 1; assay: Agonist activity at recombinant human full length CB1 receptor expressed in HEK293 cell membranes after 2 hrs by [35S]GTP-gammaS binding assay; format: functional
Outline: (§1)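 Membranes (20 µg/well) from HEK293 cells stably transfected with human CB1 or CB2 cDNA were incubated with test compound and 0.5 nM [35S]-GTP-γS. Buffer: 50 mM Tris-HCl, 0.2 mM EGTA, 9 mM MgCl2, 150 mM NaCl, 50 µM GDP, 1.4 mg/ml BSA. Incubation ran 2 h at 30°C and was stopped by vacuum filtration through GF/B filters with cold Tris-HCl. Nonspecific binding was taken with 40 µM GTP-γS.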

Cannabinoid receptor 2 [8] = biological target: T2, Cannabinoid receptor 2; assay: Agonist activity at recombinant human full length CB2 receptor expressed in HEK293 cell membranes after 2 hrs by [35S]GTP-gammaS binding assay; format: functional; outline: as §1
LLC-PK1 = assay: Cytotoxicity against pig LLC-PK1 cells assessed as cell growth inhibition incubated for 48 hrs by neutral red dye based assay; design: species or system Sus scrofa; details: Sus scrofa, LLC-PK1, 48 h; read-out: IC50
SK-MEL = assay: Anticancer activity against human SK-MEL cells assessed as cell growth inhibition up to 10 ug/ml incubated for 48 hrs by neutral red dye based assay; format: functional
Cannabinoid receptor 1 [9] = biological target: T1, Cannabinoid receptor 1; assay: Agonist activity at recombinant human full length CB1 receptor expressed in HEK293 cell membranes at 100 uM after 2 hrs by [35S]GTP-gammaS binding assay relative to CP-55,940; format: functional
Cannabinoid receptor 2 [10] = biological target: T2, Cannabinoid receptor 2; assay: Agonist activity at recombinant human full length CB2 receptor expressed in HEK293 cell membranes at 100 uM after 2 hrs by [35S]GTP-gammaS binding assay relative to CP-55,940; format: functional
[11] = Leishmania donovani, 48 h, read-out: IC50
[12] = Leishmania donovani, 48 h, read-out: IC90
[13] = Cryptococcus neoformans, read-out: IC50
[14] = Staphylococcus aureus, read-out: IC50

Question: How did the MIC (Nakaseomyces glabratus) turn out when `C=C1C[C@H]2C3=C(OC(C)(C)[C@@H]2CC1OO)C(=O)C(CCCCC)=CC3=O` (stereo in doubt; 25) was run?
Answer: inactive

Question: What about the MIC (Pichia kudriavzevii) of the same molecule?
Answer: inactive

Question: Which results are given for `C=C1C[C@H]2C3=C(OC(C)(C)[C@@H]2C[C@H]1O)C(=O)C(CCCCC)=CC3=O`?
Answer: IC50 (Leishmania donovani; [11]): 0.6 µg/mL (≈ 1.74 µM); IC90 (Leishmania donovani; [12]): 1.3 µg/mL (≈ 3.77 µM); IC50 (Nakaseomyces glabratus): Not Active; MIC (Nakaseomyces glabratus): inactive; IC50 (Pichia kudriavzevii): Not Active; MIC (Pichia kudriavzevii): inactive; IC50 (Cryptococcus neoformans; [13]): 1.84 µg/mL (≈ 5.34 µM); MIC (Cryptococcus neoformans; Cryptococcus neoformans, read-out: MIC): 5 µg/mL (≈ 14.5 µM); MIC (Staphylococcus aureus [1]; Staphylococcus aureus): 10 µg/mL (≈ 29 µM); IC50 (Staphylococcus aureus [1]; [14]): 5.53 µg/mL (≈ 16.1 µM); IC50 (Staphylococcus aureus [2]; [14]): 2.03 µg/mL (≈ 5.89 µM); MIC (Staphylococcus aureus [2]; Staphylococcus aureus, read-out: MIC): 2.5 µg/mL (≈ 7.26 µM)

Question: `CCCCCc1cc(O)c2c(c1)OC(C)(C)C1=C2C(OC(C)=O)C(C)(OC)CC1` (stereo not given) was tested. Which IC50 (Plasmodium falciparum [3]) did it give?
Answer: 3 µg/mL (≈ 7.45 µM)

Question: And the IC50 (Cannabinoid receptor 1 [4])?
Answer: 2800 nM

Question: What about the Ki (Cannabinoid receptor 1 [4]) of the same molecule?
Answer: 1400 nM

Question: And the IC50 (Cannabinoid receptor 2 [5])?
Answer: 1980 nM

Question: And the Ki (Cannabinoid receptor 2 [5])?
Answer: 990 nM

Question: What about the IC50 (Plasmodium falciparum [6]) of the same molecule?
Answer: 3.3 µg/mL (≈ 8.2 µM)

Question: `CCCCCc1cc(O)c2c(c1)OC(C)(C)[C@@H]1C=C[C@@](C)(O)C[C@@H]21` was tested. Which IC50 (Cannabinoid receptor 1 [4]) did it give?
Answer: 930 nM

Question: And the Ki (Cannabinoid receptor 1 [4])?
Answer: 470 nM

Question: And the IC50 (Cannabinoid receptor 1 [7])?
Answer: 387 nM

Question: And the Ki (Cannabinoid receptor 1 [7])?
Answer: 193 nM

Question: And the IC50 (Cannabinoid receptor 2 [5])?
Answer: 19 nM

Question: What about the Ki (Cannabinoid receptor 2 [5]) of the same molecule?
Answer: 9.5 nM

Question: And the IC50 (Cannabinoid receptor 2 [8])?
Answer: 11.4 µM

Question: And the Ki (Cannabinoid receptor 2 [8])?
Answer: 5.7 µM

Question: Which results are given for `CCCCCc1cc2c(c(OS(=O)(=O)c3ccc(C)cc3)c1)[C@@H]1[C@H](O)C(C)=CC[C@H]1C(C)(C)O2`?
Answer: IC50 (Cannabinoid receptor 1 [4]): 1280 nM; Ki (Cannabinoid receptor 1 [4]): 642 nM; IC50 (Cannabinoid receptor 2 [5]): 1110 nM; Ki (Cannabinoid receptor 2 [5]): 552 nM

Question: How did the IC50 (LLC-PK1) turn out when `C=C1C[C@H]2C3=C(OC(C)(C)[C@@H]2CC1OO)C(=O)C(CCCCC)=CC3=O` (stereo in doubt; 26) [listing 1 of 2 here] was run?
Answer: 9.95 µg/mL (≈ 27.6 µM)

Question: And the IC50 (Leishmania donovani)?
Answer: 3.1 µg/mL (≈ 8.6 µM)

Question: What about the IC90 (Leishmania donovani) of the same molecule?
Answer: 8 µg/mL (≈ 22.2 µM)

Question: What about the IC50 (Pichia kudriavzevii) of the same molecule?
Answer: 20 µg/mL (≈ 55.5 µM)

Question: And the IC50 (Cryptococcus neoformans)?
Answer: 2.05 µg/mL (≈ 5.69 µM)

Question: And the MIC (Cryptococcus neoformans)?
Answer: 5 µg/mL (≈ 13.9 µM)

Question: And the IC50 (SK-MEL)?
Answer: Not Active

Question: What about the IC50 (Staphylococcus aureus [1]) of the same molecule?
Answer: 15.3 µg/mL (≈ 42.4 µM)

Question: What about the IC50 (Staphylococcus aureus [2]) of the same molecule?
Answer: 2.41 µg/mL (≈ 6.69 µM)

Question: What about the MIC (Staphylococcus aureus [2]) of the same molecule?
Answer: 5 µg/mL (≈ 13.9 µM)

Question: For `C=C1C[C@H]2C3=C(OC(C)(C)[C@@H]2CC1OO)C(=O)C(CCCCC)=CC3=O` (stereo in doubt; 26) [listing 2 of 2 here], which MIC (Nakaseomyces glabratus) is on record?
Answer: inactive

Question: What about the MIC (Pichia kudriavzevii) of the same molecule?
Answer: inactive

Question: And the MIC (Staphylococcus aureus [1])?
Answer: inactive

Question: Which results are given for `C=C1C[C@H]2c3c(cc(CCCCC)cc3OS(=O)(=O)c3ccc(C)cc3)OC(C)(C)[C@@H]2CC1OO` (stereo not given in full)?
Answer: IC50 (Cannabinoid receptor 1 [4]): 5700 nM; Ki (Cannabinoid receptor 1 [4]): 2850 nM; IC50 (Cannabinoid receptor 2 [5]): 2060 nM; Ki (Cannabinoid receptor 2 [5]): 1030 nM

Question: How did the IC50 (Plasmodium falciparum [3]) turn out when `C=C1C[C@H]2c3c(O)cc(CCCCC)cc3OC(C)(C)[C@@H]2C[C@H]1O` was run?
Answer: 1.7 µg/mL (≈ 5.14 µM)

Question: And the IC50 (Nakaseomyces glabratus)?
Answer: Not Active

Question: What about the MIC (Nakaseomyces glabratus) of the same molecule?
Answer: inactive

Question: And the IC50 (Pichia kudriavzevii)?
Answer: Not Active

Question: What about the MIC (Pichia kudriavzevii) of the same molecule?
Answer: inactive

Question: What about the MIC (Cryptococcus neoformans) of the same molecule?
Answer: inactive

Question: What about the IC50 (Cryptococcus neoformans; [13]) of the same molecule?
Answer: 8.34 µg/mL (≈ 25.2 µM)

Question: What about the IC50 (Plasmodium falciparum [6]) of the same molecule?
Answer: 2.4 µg/mL (≈ 7.26 µM)

Question: And the IC50 (Staphylococcus aureus [1])?
Answer: Not Active

Question: And the MIC (Staphylococcus aureus [1])?
Answer: inactive

Question: And the MIC (Staphylococcus aureus [2])?
Answer: inactive

Question: And the IC50 (Staphylococcus aureus [2]; [14])?
Answer: 10.7 µg/mL (≈ 32.4 µM)

Question: What does the source list for `CCCCCc1cc(O)c2c(c1)OC(C)(C)C1=C2C(OCC)C(C)(O)CC1` (stereo not given)?
Answer: IC50 (Plasmodium falciparum [3]): 3.7 µg/mL (≈ 9.88 µM); IC50 (Leishmania donovani; [11]): 3 µg/mL (≈ 8.01 µM); IC90 (Leishmania donovani; [12]): 6 µg/mL (≈ 16 µM); IC50 (Nakaseomyces glabratus): Not Active; MIC (Nakaseomyces glabratus): inactive; IC50 (Pichia kudriavzevii): Not Active; MIC (Pichia kudriavzevii): inactive; MIC (Cryptococcus neoformans): inactive; IC50 (Cryptococcus neoformans; [13]): 4.57 µg/mL (≈ 12.2 µM); IC50 (Plasmodium falciparum [6]): 3.6 µg/mL (≈ 9.61 µM); MIC (Staphylococcus aureus [1]): inactive; IC50 (Staphylococcus aureus [1]; [14]): 17.1 µg/mL (≈ 45.6 µM); MIC (Staphylococcus aureus [2]): inactive; IC50 (Staphylococcus aureus [2]; [14]): 4.86 µg/mL (≈ 13 µM)

Question: How did the IC90 (Leishmania donovani; [12]) turn out when `N=C(N)c1ccc(OCCCCCOc2ccc(C(=N)N)cc2)cc1` [PENTAMIDINE] was run?
Answer: 2 µg/mL (≈ 5.87 µM)

Question: `CCCCCc1cc2c(c(OS(=O)(=O)c3ccc(C)cc3)c1)[C@@H]1CC(C)(OO)C=C[C@H]1C(C)(C)O2` (stereo not given in full) was tested. Which IC50 (Cannabinoid receptor 1 [4]) did it give?
Answer: 275 nM

Question: And the Ki (Cannabinoid receptor 1 [4])?
Answer: 137 nM

Question: And the IC50 (Cannabinoid receptor 1 [7])?
Answer: 97 nM

Question: What about the Ki (Cannabinoid receptor 1 [7]) of the same molecule?
Answer: 48 nM

Question: And the Emax (Cannabinoid receptor 1 [9])?
Answer: 20%

Question: And the IC50 (Cannabinoid receptor 2 [5])?
Answer: 421 nM

Question: And the Ki (Cannabinoid receptor 2 [5])?
Answer: 211 nM

Question: And the Emax (Cannabinoid receptor 2 [10])?
Answer: 90%

Question: What about the IC50 (Cannabinoid receptor 2 [8]) of the same molecule?
Answer: 1.75 µM

Question: And the Ki (Cannabinoid receptor 2 [8])?
Answer: 0.876 µM

Question: `CCCCCc1cc2c(c(OS(=O)(=O)c3ccc(C)cc3)c1)[C@H]1[C@@H](CC=C(C)[C@@H]1OO)C(C)(C)O2` was tested. Which IC50 (Cannabinoid receptor 1 [4]) did it give?
Answer: 1020 nM

Question: And the Ki (Cannabinoid receptor 1 [4])?
Answer: 512 nM

Question: And the IC50 (Cannabinoid receptor 2 [5])?
Answer: 851 nM

Question: What about the Ki (Cannabinoid receptor 2 [5]) of the same molecule?
Answer: 426 nM
